Measured values: ChEMBL document CHEMBL4390639, “Design, Synthesis, and Biological Evaluation of Novel Allosteric Protein Disulfide Isomerase Inhibitors” (J Med Chem, 2019)
Activity calls are given as the source filed them. No cut-off for these calls is given here.

Legend:
[1] = tested on: U-87 MG; test: Down regulation of cleaved MMP2 expression in human U87MG cells at 10 uM measured after 24 hrs by Western blot analysis; assay type: functional, cell-based; settings: U-87MG ATCC
[2] = tested on: A 172; test: Induction of morphological changes in human A172 cells assessed as formation of lipid vesicles around nucleus at 17 uM measured after 48 hrs by Giemsa-staining based microscopic analysis; assay type: functional, cell-based
[3] = tested on: U-87 MG; test: Down regulation of CYP1B1 gene expression in human U87MG cells at 16 uM incubated for 4 hrs followed by bromouridine addition during last 30 mins of incubation by TRIzol-reagent based Bru-Seq analysis relative to control; assay type: functional, U-87MG ATCC
[4] = tested on: U-87 MG; test: Down regulation of BIRC3 gene expression in human U87MG cells at 16 uM incubated for 4 hrs followed by bromouridine addition during last 30 mins of incubation by TRIzol-reagent based Bru-Seq analysis relative to control; assay type: functional, U-87MG ATCC
[5] = tested on: U-87 MG; test: Up regulation of SLC7A11 gene expression in human U87MG cells at 16 uM incubated for 4 hrs followed by bromouridine addition during last 30 mins of incubation by TRIzol-reagent based Bru-Seq analysis relative to control; assay type: functional, U-87MG ATCC
Method in brief: (§1)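 U87MG cells treated 4 h with test compound (10 or 16 μM, as per line) or DMSO; 2 mM bromouridine added for final 30 min. Total RNA isolated with TRIzol, Bru-labelled nascent RNA captured with anti-BrdU antibody magnetic beads and sequenced; transcript abundance (RPKM) compared with DMSO control. Single experiment.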

[6] = tested on: U-87 MG; test: Down regulation of H1F0 gene expression in human U87MG cells at 16 uM incubated for 4 hrs followed by bromouridine addition during last 30 mins of incubation by TRIzol-reagent based Bru-Seq analysis relative to control; assay type: functional, U-87MG ATCC
[7] = tested on: U-87 MG; test: Up regulation of GCLC gene expression in human U87MG cells at 16 uM incubated for 4 hrs followed by bromouridine addition during last 30 mins of incubation by TRIzol-reagent based Bru-Seq analysis relative to control; assay type: functional, U-87MG ATCC
Method in brief: (§2)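 U87MG cells exposed to compound or DMSO vehicle for 4 h, with 2 mM bromouridine added for the final 30 min. Total RNA isolated with TRIzol; Bru-labelled nascent RNA captured on anti-BrdU antibody-conjugated magnetic beads and sequenced. Transcript abundance expressed as RPKM relative to DMSO. Experiment performed once.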

[8] = tested on: U-87 MG; test: Up regulation of AC087672.3 gene expression in human U87MG cells at 16 uM incubated for 4 hrs followed by bromouridine addition during last 30 mins of incubation by TRIzol-reagent based Bru-Seq analysis relative to control; assay type: functional, U-87MG ATCC; method in brief: as §2
[9] = tested on: U-87 MG; test: Up regulation of AC005324.3 gene expression in human U87MG cells at 16 uM incubated for 4 hrs followed by bromouridine addition during last 30 mins of incubation by TRIzol-reagent based Bru-Seq analysis relative to control; assay type: functional, U-87MG ATCC; method in brief: as §2
[10] = tested on: U-87 MG; test: Down regulation of AC139722.1 gene expression in human U87MG cells at 16 uM incubated for 4 hrs followed by bromouridine addition during last 30 mins of incubation by TRIzol-reagent based Bru-Seq analysis relative to control; assay type: functional, U-87MG ATCC; method in brief: as §2
[11] = tested on: U-87 MG; test: Up regulation of TRIM16L gene expression in human U87MG cells at 16 uM incubated for 4 hrs followed by bromouridine addition during last 30 mins of incubation by TRIzol-reagent based Bru-Seq analysis relative to control; assay type: functional, U-87MG ATCC
[12] = tested on: U-87 MG; test: Down regulation of AC010931.3 gene expression in human U87MG cells at 16 uM incubated for 4 hrs followed by bromouridine addition during last 30 mins of incubation by TRIzol-reagent based Bru-Seq analysis relative to control; assay type: functional, U-87MG ATCC
[13] = tested on: U-87 MG; test: Up regulation of KCNE4 gene expression in human U87MG cells at 16 uM incubated for 4 hrs followed by bromouridine addition during last 30 mins of incubation by TRIzol-reagent based Bru-Seq analysis relative to control; assay type: functional, U-87MG ATCC; method in brief: as §2
[14] = tested on: A 172; test: Induction of morphological changes in human A172 cells assessed as necroptotic cell death at 20 uM measured after 48 hrs by Giemsa-staining based microscopic analysis; assay type: functional
[15] = tested on: U-87 MG; test: Down regulation of AC007848.1 gene expression in human U87MG cells at 16 uM incubated for 4 hrs followed by bromouridine addition during last 30 mins of incubation by TRIzol-reagent based Bru-Seq analysis relative to control; assay type: functional, U-87MG ATCC
[16] = tested on: U-87 MG; test: Up regulation of OSGIN1 gene expression in human U87MG cells at 16 uM incubated for 4 hrs followed by bromouridine addition during last 30 mins of incubation by TRIzol-reagent based Bru-Seq analysis relative to control; assay type: functional, U-87MG ATCC; method in brief: as §2
[17] = tested on: U-87 MG; test: Down regulation of STRA6 gene expression in human U87MG cells at 16 uM incubated for 4 hrs followed by bromouridine addition during last 30 mins of incubation by TRIzol-reagent based Bru-Seq analysis relative to control; assay type: functional, U-87MG ATCC; method in brief: as §2
[18] = tested on: U-87 MG; test: Down regulation of HLA-DQB1 gene expression in human U87MG cells at 16 uM incubated for 4 hrs followed by bromouridine addition during last 30 mins of incubation by TRIzol-reagent based Bru-Seq analysis relative to control; assay type: functional, U-87MG ATCC; method in brief: as §2
[19] = tested on: U-87 MG; test: Down regulation of LRRN3 gene expression in human U87MG cells at 16 uM incubated for 4 hrs followed by bromouridine addition during last 30 mins of incubation by TRIzol-reagent based Bru-Seq analysis relative to control; assay type: functional, U-87MG ATCC; method in brief: as §2
[20] = tested on: U-87 MG; test: Up regulation of TM4SF19-TCTEX1D2 gene expression in human U87MG cells at 10 uM incubated for 4 hrs followed by bromouridine addition during last 30 mins of incubation by TRIzol-reagent based Bru-Seq analysis relative to control; assay type: functional, U-87MG ATCC; method in brief: as §1
[21] = tested on: U-87 MG; test: Down regulation of LRRC63 gene expression in human U87MG cells at 10 uM incubated for 4 hrs followed by bromouridine addition during last 30 mins of incubation by TRIzol-reagent based Bru-Seq analysis relative to control; assay type: functional, U-87MG ATCC
[22] = tested on: U-87 MG; test: Up regulation of DNAJB1 gene expression in human U87MG cells at 10 uM incubated for 4 hrs followed by bromouridine addition during last 30 mins of incubation by TRIzol-reagent based Bru-Seq analysis relative to control; assay type: functional, U-87MG ATCC; method in brief: as §2
[23] = tested on: U-87 MG; test: Down regulation of CHSY3 gene expression in human U87MG cells at 10 uM incubated for 4 hrs followed by bromouridine addition during last 30 mins of incubation by TRIzol-reagent based Bru-Seq analysis relative to control; assay type: functional, U-87MG ATCC
[24] = tested on: U-87 MG; test: Up regulation of NUPR1 gene expression in human U87MG cells at 10 uM incubated for 4 hrs followed by bromouridine addition during last 30 mins of incubation by TRIzol-reagent based Bru-Seq analysis relative to control; assay type: functional, U-87MG ATCC; method in brief: as §2
[25] = tested on: U-87 MG; test: Down regulation of E2F1 gene expression in human U87MG cells at 10 uM incubated for 4 hrs followed by bromouridine addition during last 30 mins of incubation by TRIzol-reagent based Bru-Seq analysis; assay type: functional, cell-based; settings: U-87MG ATCC
[26] = tested on: U-87 MG; test: Up regulation of HSPA6 gene expression in human U87MG cells at 10 uM incubated for 4 hrs followed by bromouridine addition during last 30 mins of incubation by TRIzol-reagent based Bru-Seq analysis relative to control; assay type: functional, U-87MG ATCC; method in brief: as §2
[27] = tested on: U-87 MG; test: Down regulation of HIST1H2BC gene expression in human U87MG cells at 10 uM incubated for 4 hrs followed by bromouridine addition during last 30 mins of incubation by TRIzol-reagent based Bru-Seq analysis relative to control; assay type: functional, U-87MG ATCC

O=C(/C=C/c1ccc(-c2cccnc2)cc1)c1cccc(O)c1
Activity [1]: Active

N#Cc1cccc(/C=C/C(=O)c2ccc(O)cc2)c1
Activity [2]: Active

COC(=O)c1cccc(/C=C/C(=O)c2cccc(O)c2)c1
fold change (FC) [3]: 2.8
fold change (FC) [4]: 3.3
fold change (FC) [5]: 21.2
fold change (FC) [6]: 2.7
fold change (FC) [7]: 1.9
fold change (FC) [8]: 3.8
fold change (FC) [9]: 5.3
fold change (FC) [10]: 4.7
fold change (FC) [11]: 4.9
fold change (FC) [12]: 3.2
fold change (FC) [13]: 5.1
Activity [14]: Active
fold change (FC) [15]: 2.9
fold change (FC) [16]: 5.4
fold change (FC) [17]: 4
fold change (FC) [18]: 3.7
fold change (FC) [19]: 3.6

CCCCCN(CCCCC)S(=O)(=O)c1ccc(C(=O)/C=C/c2cccc(C#N)c2)cc1
fold change (FC) [20]: 8.7
fold change (FC) [21]: 2.5
fold change (FC) [22]: 16.9
fold change (FC) [23]: 2.6
fold change (FC) [24]: 11.8
Activity [25]: Active
fold change (FC) [26]: 464.7
fold change (FC) [27]: 2.3
